NOD2 RIPK2 PPI: inhibitors of human NOD2-RIPK2 interaction; O43353; CHO BLA complementation NOD2-RIPK2, CCF4 ratio; inhibition, % at 4.98 µM; 0.38% of 360,000 active; in the data active means inhibition above about 21%;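 further: 0% = vehicle only and 100% = reference blocker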
UPR CHOP act: activators of apoptotic arm of unfolded protein response (CHOP); CHO-CHOP luciferase reporter, UPR activation, luminescence; percent of tunicamycin response over DMSO baseline; activation, % at 10 µM; 0.34% of 330,000 active;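 active means at 10 µM dose, activation of 40% or more, normalized to positive control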;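 further: 100% = tunicamycin at 10 µg/mL and 0% = DMSO alone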
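System: CHO-CHOP luciferase reporter cell line; amount: 500 cells/well; buffer or medium: F12 medium containing 10% fetal bovine serum; incubation: 6 h compound exposure at 37 °C after overnight seeding; measured by: luciferase luminescence after 10 min with Steady-Glo reagent; evaluation: % reporter activation, DMSO baseline versus tunicamycin full activation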
CHOP inhibitor: inhibitors of CHOP induction in ER stress response; CHO-K1 CHOP-promoter luciferase, tunicamycin-induced, 15-18 h; inhibition, % at 10 µM; 3.8% of 220,000 active; AID 2732;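 active means compounds that reduced the stress-induced luciferase reporter signal by more than about 70% of percent inhibition, limit read from the data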;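 further: 0% = tunicamycin plus vehicle and 100% = wells without tunicamycin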
UPR XBP1 act: activators of adaptive arm of unfolded protein response (XBP1); CHO-XBP1 luciferase reporter, IRE1-XBP1 UPR activation, luminescence; percent of tunicamycin response, DMSO as zero; activation, % at 20 µM; 0.33% of 330,000 active;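 active means versus positive control, 20 µM dose yields 30% or more activation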;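 further: 100% = tunicamycin at 10 µg/mL and 0% = DMSO only wells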
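Material: CHO-XBP1 cells stably carrying IRE1-XBP1-driven luciferase reporter | Medium: F12 with 10% serum | Compound dosing: 20 µM single concentration, DMSO 1% | Incubation: Overnight seeding at 37 °C, 6 h compound treatment at 37 °C | Detection: Steady-Glo luminescence read | Read-out basis: % activation of reporter signal versus tunicamycin and DMSO controls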
TLR9-MyD88 inh: inhibitors of human TLR9-MyD88 binding | Q9NR96+Q99836 | CHO BLA complementation TLR9-MyD88, CCF4 FRET ratio | inhibition, % at 4.98 µM | 0.21% of 340,000 active | AID 504734;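 active means inhibition above the mean over all tested compounds plus 3 SD, cut at about 21% in these data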;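 further: 0% = DMSO only wells and 100% = clavulanate BLA inhibitor control wells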
Target sequence (Q99836 whole entry, looked up): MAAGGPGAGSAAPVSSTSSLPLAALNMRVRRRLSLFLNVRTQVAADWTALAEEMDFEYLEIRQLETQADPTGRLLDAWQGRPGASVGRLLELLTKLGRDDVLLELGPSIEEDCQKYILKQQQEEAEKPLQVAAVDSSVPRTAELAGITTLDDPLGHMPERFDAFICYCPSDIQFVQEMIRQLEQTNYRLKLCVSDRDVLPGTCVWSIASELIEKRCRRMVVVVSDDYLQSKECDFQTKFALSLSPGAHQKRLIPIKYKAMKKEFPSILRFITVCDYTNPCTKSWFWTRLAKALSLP
Target sequence (Q9NR96 whole entry, looked up): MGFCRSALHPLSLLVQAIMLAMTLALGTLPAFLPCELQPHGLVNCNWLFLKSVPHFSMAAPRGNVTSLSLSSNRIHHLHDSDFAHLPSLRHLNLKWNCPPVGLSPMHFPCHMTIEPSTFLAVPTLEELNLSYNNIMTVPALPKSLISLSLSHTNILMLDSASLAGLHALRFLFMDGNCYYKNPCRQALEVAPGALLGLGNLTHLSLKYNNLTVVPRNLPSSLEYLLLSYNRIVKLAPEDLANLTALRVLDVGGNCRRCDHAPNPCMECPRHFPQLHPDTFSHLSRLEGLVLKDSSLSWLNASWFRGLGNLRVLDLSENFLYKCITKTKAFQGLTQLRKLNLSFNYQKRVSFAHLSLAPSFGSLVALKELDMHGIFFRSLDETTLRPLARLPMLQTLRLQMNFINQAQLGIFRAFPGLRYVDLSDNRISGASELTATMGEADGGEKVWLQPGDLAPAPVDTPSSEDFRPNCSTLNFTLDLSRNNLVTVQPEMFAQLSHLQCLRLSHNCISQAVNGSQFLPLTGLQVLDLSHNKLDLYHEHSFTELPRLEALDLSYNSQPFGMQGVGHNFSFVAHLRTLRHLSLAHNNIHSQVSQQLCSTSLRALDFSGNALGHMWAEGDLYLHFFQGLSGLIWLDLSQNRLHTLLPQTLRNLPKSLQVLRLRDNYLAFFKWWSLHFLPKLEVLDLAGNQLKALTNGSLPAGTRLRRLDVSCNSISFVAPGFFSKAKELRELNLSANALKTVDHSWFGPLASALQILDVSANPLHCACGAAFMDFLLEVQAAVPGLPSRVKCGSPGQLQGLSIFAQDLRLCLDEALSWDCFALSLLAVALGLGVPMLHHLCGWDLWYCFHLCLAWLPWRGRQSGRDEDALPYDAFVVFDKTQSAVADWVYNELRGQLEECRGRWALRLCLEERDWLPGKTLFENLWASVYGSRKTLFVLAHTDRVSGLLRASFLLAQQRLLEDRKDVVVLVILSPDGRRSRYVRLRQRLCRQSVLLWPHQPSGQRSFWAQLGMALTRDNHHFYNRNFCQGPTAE
TLR4-MyD88 BLA: TLR4-MyD88 interaction inhibition in cells | O00206+Q99836 | HeLa CL3-4 TLR4/MyD88 BLA complementation, FRET ratio | inhibition, % at 8.4 µM | 0.18% of 200,000 active | AID 861; in the data active means inhibition above about 25%;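 further: 0% = vehicle and 100% = reference inhibitor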
* marks the source's active call; other numbers are inactive results; / = not tested or not shown. This excerpt belongs to a sample that is enriched for hits.

SMILES	NOD2 RIPK2 PPI	UPR CHOP act	CHOP inhibitor	UPR XBP1 act	TLR9-MyD88 inh	TLR4-MyD88 BLA
CCCCc1ccc(S(=O)(=O)NC(=O)C2(C)CCN2C(=O)CC2CC2)cc1 (stereo not given)	1	/	/	/	/	/
CCc1ccc(CN(C)CC(=O)Nc2ccc3c(c2)CCC3)cc1	-2	-2	92*	1	10	-10
CCCNC(=O)CSCc1nc(-c2ccc(SC)cc2)oc1C	-4	-5	40	-2	-1	5
COc1cc(OC)c(OC)cc1/C=C/c1cc(C(=O)O)c2ccccc2n1	6	-2	11	2	9	10
O=C(COc1c(F)c(F)c(C(F)(F)F)c(F)c1F)Nc1ccc(N2CCOCC2)c(Cl)c1	11	-3	85*	-3	9	0
c1ccc(Sc2cnc3ccccc3n2)cc1	-6	3	38	2	-1	8
O=C(c1ccccc1)c1ccc2nc(-c3ccco3)c(-c3ccco3)nc2c1	-3	8	72*	-1	4	-4
CC(NC(=O)COC(=O)c1cn(-c2ccccc2)nc1-c1cccs1)c1ccccc1 (stereo not given)	-8	3	90*	0	1	1
O=C(Oc1c(Cl)cc(Cl)c2cccnc12)c1cccc([N+](=O)[O-])c1	-6	0	97*	7	-1	3
Cc1cc(C)nc(NS(=O)(=O)c2ccc(NC(=S)NC(=O)C3CCCC3)cc2)n1	0	1	72*	0	-14	-11
CCOC(=O)c1c(-c2ccccc2)oc2ccc(O)cc12	-9	0	/	1	3	/
CN=c1scc(-c2ccccc2F)n1/N=C/c1ccc(O)c(O)c1O	9	/	7	/	7	4
Cc1cc(C(C)(C)C)cc(S(=O)(=O)Nc2ccc(O)c(C(=O)O)c2)c1C	-18	0	21	-2	-8	-1
COc1cc(CNC2CCCC2)cc(Cl)c1OCc1ccccc1F	12	-1	79*	2	6	-2
COc1ccc(CCNC(=O)CSc2ccc3ccccc3c2)cc1OC	-4	1	31	3	5	-9
Cc1ccc(CC(=O)NCc2cccnc2)cc1	/	-1	-4	-3	/	-1
O=C(c1ccccc1)c1nn(-c2ccc(Cl)cc2)c(=O)cc1C(F)(F)F	-3	8	90*	2	9	9
CC(CCc1ccccc1)NC(=O)c1ccc(NC(=O)c2ccccc2)cc1 (stereo not given)	-2	-2	85*	-5	4	-4
CC1CCC(NC(=O)c2ccc(/C=C3\Oc4ccccc4N(C)C3=O)cc2)CC1 (stereo not given)	/	/	91*	/	/	0
CC(C)(C)c1[nH]nc2c1C(C1C=CCCC1)C(C#N)=C(N)O2 (stereo not given)	1	-2	83*	1	8	2
CCC(=O)N1CCN(c2nc(-c3ccccc3)c3c(c2C#N)CCCC3)CC1	0	0	73*	3	-6	2
CCCCCCCCNC(=O)/C(C#N)=C/c1ccc(SC)cc1	4	3	93*	0	-2	1
CSc1nsc(N/N=C/c2ccccc2)c1C#N	-5	2	59	-3	-3	0
O=C(COc1ccc2ccccc2c1)Nc1nc2ccccc2[nH]1	-1	0	78*	3	2	10
c1ccc(CCNc2ncnc3ccccc23)cc1	-3	3	61	-1	-8	0
SMILES	NOD2 RIPK2 PPI	UPR CHOP act	CHOP inhibitor	UPR XBP1 act	TLR9-MyD88 inh	TLR4-MyD88 BLA
Cc1cc2ncn(C(=O)c3c(-c4ccccc4Cl)noc3C)c2cc1C	-8	-1	76*	-2	4	3
O=C(NC(c1ccc(Cl)cc1)c1c(O)ccc2ccccc12)c1ccccc1 (stereo not given)	-5	/	85*	/	-12	3
Oc1ccc(Cl)cc1C1=NNC(c2ccc(Cl)cc2)C1 (stereo not given)	-2	18	78*	7	-4	-10
O=C(COC(=O)C12CC3CC(CC(C3)C1)C2)NC12CC3CC(CC(C3)C1)C2	-7	-1	76*	2	1	3
O=C(NCc1ccc2[nH]c3c(c2c1)CCCC3)c1ccc(S(=O)(=O)N2CCCC2)cc1	9	-1	77*	-1	-4	-8
Cc1ccc(CSc2nnc(-c3ccc(NS(=O)(=O)c4ccccc4)cc3)o2)cc1	-2	2	71*	-4	8	9
CC(=O)Nc1ccc(S(=O)(=O)Nc2ccc(Cc3ccncc3)cc2)cc1	-5	1	/	4	-1	/
COc1ccc(C(=O)Nc2ccccc2C(=O)NC2CC2)c(OC)c1OC	0	/	/	/	-5	/
CCn1cc(C(=O)O)c(=O)c2cc(F)c(N3CCN(S(=O)(=O)c4ccc(Br)cc4)CC3)cc21	/	7	76*	12	/	-11
Cc1ccc(S(=O)(=O)Nc2ccc3ccccc3c2)cc1	-1	/	/	/	-3	/
CCn1c(=O)c(C(=O)Nc2ncccc2O)c(O)c2ccccc21	-6	3	/	-4	-1	/
O=C(O)c1cc(-c2cccnc2)nc2ccc(Br)cc12	-10	-1	9	3	-11	-6
CC(=O)C1=C(C)NC(SCC(=O)Nc2nc3ccccc3s2)=C(C#N)C1c1ccc(Cl)cc1 (stereo not given)	12	2	85*	-2	-11	-4
CC1=C(C(=O)OC(C)C)C(c2ccccc2Cl)CC(=O)N1 (stereo not given)	-2	-1	76*	-4	1	6
CC1(C)Oc2ccc3ccc(=O)oc3c2/C(=C/Nc2ccccn2)C1=O	-5	-1	92*	6	-3	-2
C=CCn1c(=NC(=O)c2ccc(S(=O)(=O)N3CCc4ccccc4C3)cc2)sc2cc(S(N)(=O)=O)ccc21	8	3	77*	-2	-3	15
C/C(=N\NC(=S)NC1CCCCC1)c1c(F)cccc1F	-3	2	80*	0	8	-18
O=C(CCc1nnc(CCCCc2ccccc2)o1)NCCC1CCCCO1 (stereo not given)	-1	1	0	-3	-3	-3
COC(=O)C1=C(C)N=C2SC(C#N)=C(N)N2C1c1ccc(OCc2ccccc2)cc1 (stereo not given)	18	1	88*	3	18	21
COc1ccc2cc(C3CC(c4ccco4)=NN3C(=O)CCC(=O)O)c(Cl)nc2c1 (stereo not given)	-10	-1	-30	-1	10	-1
Cc1ccccc1NC(=O)c1ccc([N+](=O)[O-])o1	-6	2	66	0	1	15
CC(=O)Nc1ccc(CN2C(=O)C(C)(C)ON=C2c2ccc(NC(C)=O)cc2)cc1	4	/	/	/	/	/
COc1cc(/C=C2\SC(=S)N(c3cccnc3)C2=O)ccc1O	-5	1	90*	-1	-2	/
